# UHRF1 MBD2 ctr: UHRF1 methylated DNA binding inhibitors, primary screen, counter-screen for MBD2 inhibitor project, biochemical, TR-FRET, human UHRF1, single concentration | inhibition, % at 4.4 µM | UHRF1 binding to methylated oligo | 0.75% of 370,000 active; in the data active means inhibition above about 21%;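 further: UHRF1 SRA domain binding a hemimethylated CpG hairpin DNA probe; 0% = median of test compound wells and 100% = reference inhibitor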
# LEDGF integ inh: blockers of LEDGF/p75-dependent integrase strand transfer – biochemical, TR-FRET, high throughput, primary screen | HIV-1 integrase (with human LEDGF/p75) | TR-FRET IN-LEDGF/p75 DNA integration, Eu/Cy5 | inhibition, % at 3.7 µM | 0.64% of 370,000 active;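 active means inhibition above the screen-wide mean plus 3 SD, cut at about 13% in these data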;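 further: signal is the Cy5 over europium emission ratio at 671 and 618 nm; 0% = plate median of compound wells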
# MBD2 inh: inhibitors of MBD2 binding to methylated DNA, primary screen, biochemical, TR-FRET, DNA-binding domain, human; Methyl-CpG-binding domain protein 2 (Homo sapiens), Q9UBB5; MBD2 binding to methylated oligonucleotide; inhibition, % at 4.4 µM; 0.31% of 370,000 active; AID 686964, 2013; in the data active means inhibition above about 13%
# CSN deneddyl inh: inhibitors of CSN-mediated cullin deneddylation, primary screen, biochemical, fluorescence polarization, uHTS | Purified CSN, SCF-Nedd8-OG deneddylation | inhibition, % at 12.5 µM | 0.38% of 360,000 active | AID 651999, 2013;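 active means pattern-corrected inhibition above about 35%, with an unprinted fluorescence ratio check between 0.5 and 1.5, limit read from the data, passing the limit was not always enough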;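 further: 0% = enzyme with substrate and 100% = substrate without enzyme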
#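 Schedule: reaction 90 min, room temperature / Assay system: HEK293T-derived human Csn5 enzyme / Input: Csn5 at 0.24 nM final / Measure: inhibition of Csn5 cleavage, % / Control set: substrate-only high control, full reaction low control / Technique: fluorescence polarization of the substrate / Buffer or medium: Tris/NaCl/DTT buffer, pH 7.5 / Reagent: SCFSkp2-Nedd8OG substrate at 10 nM final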
# rCAG binder: binders of r(CAG) RNA repeats, primary screen, biochemical, fluorescence; r(CAG) RNA repeat, TO-PRO-1 dye displacement fluorescence; inhibition, % at 3 µM; 1.3% of 370,000 active; AID 651821, 2012;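 active means inhibition above the plate cutoff, the mean of all test compounds on that plate plus 3 SD, cut at about 35% in these data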;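 further: 0% = DMSO alone and 100% = 100 µM mitoxantrone as full dye displacement; higher means more dye released from RNA so lower well fluorescence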
# ATG4B inh: ATG4B protease inhibitors, primary screen, biochemical, fluorescence, uHTS; Cysteine protease ATG4B (Homo sapiens), Q9Y4P1; ATG4B cleavage of LC3-PLA2, NBD-HPC fluorescence, 1 h; inhibition, % at 8.33 µM; 0.51% of 340,000 active; in the data active means inhibition above about 40%
# Target sequence (Q9Y4P1 whole entry, looked up): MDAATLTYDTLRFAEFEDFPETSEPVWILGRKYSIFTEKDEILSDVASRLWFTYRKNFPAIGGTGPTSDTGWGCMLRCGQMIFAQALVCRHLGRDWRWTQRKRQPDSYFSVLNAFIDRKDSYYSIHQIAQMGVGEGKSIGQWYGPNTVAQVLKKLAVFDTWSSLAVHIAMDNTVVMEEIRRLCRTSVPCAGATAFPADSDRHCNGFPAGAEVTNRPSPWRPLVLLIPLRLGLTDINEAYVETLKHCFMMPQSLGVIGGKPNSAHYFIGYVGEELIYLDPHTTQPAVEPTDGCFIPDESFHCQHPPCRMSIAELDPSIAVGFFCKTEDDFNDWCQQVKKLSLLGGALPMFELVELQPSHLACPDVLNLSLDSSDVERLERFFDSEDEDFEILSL
# rCAG bind conf: small molecules binding CAG repeat RNA – biochemical, fluorescence, confirmation. AID 652065, 2013. shares compounds with rCAG binder. r(CAG) RNA repeat, TO-PRO-1 dye displacement fluorescence. 70% of 4,300 active. inhibition, % at 3 µM;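 active means inhibition above a per-plate cutoff, the mean inhibition of sample wells plus 3 SD, cut at about 35% in these data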;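 further: loss of TO-PRO-1 fluorescence as compound displaces dye from 1x1 AA loop RNA; 0% = DMSO only wells and 100% = 100 µM mitoxantrone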
# DNA CAG counter: displacement of TO-PRO-1 from CAG DNA duplex, counter-screen for rCAG RNA repeat binder project, biochemical, fluorescence, TO-PRO-1 dye, d(CAG) DNA oligo | shares compounds with rCAG binder | d(CAG) DNA oligo TO-PRO-1 dye displacement | inhibition, % at 3 µM | 94% of 4,300 active;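 active means inhibition above its plate's cutoff, the mean test-well inhibition plus 3 SD, cut at about 4.8% in these data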;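 further: 0% = DNA dye mix with DMSO and 100% = 100 µM mitoxantrone; hits displace the dye from DNA and so lower well fluorescence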
# Active calls of the source: *; / = not tested or not shown. The list is not random: actives were taken first. Their share in the collection is about 3.1%.
SMILES,UHRF1 MBD2 ctr,LEDGF integ inh,MBD2 inh,CSN deneddyl inh,rCAG binder,ATG4B inh,rCAG bind conf,DNA CAG counter
O=C(/C=C/c1ccco1)Nc1cc(Cl)ccc1C(=O)O,9,8,1,19,20,12,/,/
O=[N+]([O-])c1ccc2nc(NS(=O)(=O)c3ccc(F)cc3)sc2c1,-1,2,-7,3,43*,10,28,4
COc1cc(C(=O)NCCNC(=O)c2ccco2)cc(OC)c1OC,-2,-3,-3,10,46*,5,43*,13*
COC(=O)[C@]12C[C@H](CC(=O)NCCc3ccccc3OC)C(=O)N(CCc3ccc(OC)c(OC)c3)C1=C[C@H](C1CCCC1)O[C@@H]2C,-3,-3,-6,/,5,/,/,/
COc1ccc2ccccc2c1C=Nn1c(-c2cc(-c3ccccc3)n[nH]2)n[nH]c1=S,-2,-4,-1,/,70*,/,58*,27*
Cc1[nH]n(-c2ccccc2)c(=O)c1N=Nc1c(O)cc(S(=O)(=O)N(C)C)c2ccccc12,0,0,-1,1,42*,33,89*,67*
CN(CC(=O)Nc1ccccc1Br)C(=O)c1cccc(S(=O)(=O)NCc2ccccc2)c1,2,-5,2,-1,-4,4,/,/
CC(C(=O)NC(=O)NCc1ccccc1)N1C(=O)c2ccccc2C1=O (stereo unspecified),2,0,-2,1,-3,0,/,/
C=CCN1C(=O)C(CC(=O)O)SC1=Nc1ccc(N=Nc2ccccc2)cc1 (stereo unspecified),0,-2,-1,-2,55*,3,37*,8.8*
C[C@@H](N)P(=O)(O)C[C@H](Cc1ccccc1)C(=O)O,-1,3,-1,/,0,/,/,/
Cc1cc(NS(=O)(=O)c2ccc(NC(=O)C(C)Oc3ccc(C(C)C)cc3)cc2)no1 (stereo unspecified),7,0,8,-2,47*,-5,49*,16*
CCC(NC(=O)c1ccc2c(c1)c(C)c(C)n2Cc1ccc(Cl)cc1)c1ccccc1 (stereo unspecified),1,-2,6,/,13,/,/,/
O=C(COc1ccccc1C(=O)O)Nc1nc2ccc([N+](=O)[O-])cc2s1,-3,-3,-6,3,40*,0,37*,12*
O=C(O)c1ccccc1C(=O)Nc1cccc([N+](=O)[O-])c1,0,-4,-1,2,2,-1,/,/
Cc1ccc(-c2[nH]nc(N)c2N=Nc2cccc(Cl)c2C)cc1,-4,0,0,-3,42*,1,23,12*
